Assay results from different studies.
Each line is one published result; the experiments were not run side by side.
Cell line: A549
Effect on: cell growth or viability

| Structure (SMILES) | method | time | setting | IC50 [µM] |
| --- | --- | --- | --- | --- |
| O=C(Nc1nnc(-c2cc3ccccc3[nH]2)s1)c1cc2c([nH]c3ccccc32)c(-c2ccc(F)cc2)n1 | MTT | 72 h | – | 3.64 |
| CCC(=O)Nc1cc(Nc2nc(N3CCc4sccc4C3)c3cccnc3n2)c(OC)cc1N1CCN(CC)CC1 | MTT | – | – | 21.9 |
| CCN(CC)C(=S)NC(=O)c1ccc2ccccc2c1 | – | 48 h | – | 4.76 |
| CCC(=O)Nc1cc(Nc2nc(N3CCc4sccc4C3)c3cccnc3n2)c(OC)cc1N1CCN(CCO)CC1 | MTT | – | – | > 50 |
| C=CC(=O)Nc1cccc(Nc2nc(Nc3ccc(OCCOC)cc3)ncc2F)c1 | – | – | – | 4.96 |
| COC(=O)/C=C1\S/C(=N\C(=O)c2ccc3ccccc3c2)N(C2CCCCC2)C1=O | – | 48 h | – | 13.4 |
| COc1ccc(NC(=O)Nc2ccc(OCc3nccc(OC)c3OC)cc2)cc1 | MTT | 72 h | – | 16.7 |
| COc1cc2ncnc(Nc3ccc(F)c(Cl)c3)c2cc1NC(=O)N/N=C/c1cccn1CCN1CCCCC1 | MTT | 72 h | – | 2.31 |
| Nc1ccc(-c2csc(Nc3ccc4c(O)ncnc4c3)n2)cc1 | MTT | – | – | 29.6 |
| CNC(=O)c1cc(Oc2ccc(NC(=O)Nc3ccc(Cl)c(C(F)(F)F)c3)cc2)ccn1 | MTT | 24 h | – | > 40 |
| COc1cc([C@@H]2c3cc4c(cc3[C@@H](O[C@@H]3O[C@@H]5CO[C@@H](C)O[C@H]5[C@H](O)[C@H]3O)[C@H]3COC(=O)[C@H]23)OCO4)cc(OC)c1O | MTT | 72 h | – | 0.54 |
| COc1cc2ncnc(Nc3ccc(F)c(Cl)c3)c2cc1NC(=O)N/N=C/c1cccn1CCCN1CCOCC1 | MTT | 72 h | – | 1.86 |
| CCC(=O)Nc1cc(Nc2nc(N3CCOCC3)c3sccc3n2)c(OC)cc1N(C)CCN(C)C | MTT | – | – | > 50 |
| CCN(CC)CCCn1cccc1/C=N/NC(=O)Nc1cc2c(Nc3ccc(F)c(Cl)c3)ncnc2cc1OC | MTT | 72 h | – | 2.38 |
| CCCCC/C=C/C(=O)CCc1ccc(O)c(OC)c1 | SRB | – | – | 18.6 |
| COCCCOc1ccnc(COc2ccc(NC(=O)Nc3ccc(F)cc3)cc2)c1C | MTT | 72 h | – | 5.74 |
| O=C([O-])c1ccc(-n2nc(-c3ccccc3O)nc2-c2ccccc2[O-])cc1.O=C([O-])c1ccc(-n2nc(-c3ccccc3O)nc2-c2ccccc2[O-])cc1.[Ti+4] | MTT | 72 h | – | 20 |
| COc1cc2ncnc(Nc3ccc(F)c(Cl)c3)c2cc1NC(=O)N/N=C/c1cccn1CCCN1CCCCC1 | MTT | 72 h | – | 3.08 |
| Cc1c(OCC(F)(F)F)ccnc1COc1ccc(NC(=O)Nc2cccc(C(F)(F)F)c2)cc1 | MTT | 72 h | – | 2.65 |
| O=C(NC(=S)NCCNC(=S)NC(=O)c1ccc2ccccc2c1)c1ccc2ccccc2c1 | – | 48 h | – | 2.73 |
| COc1ccc(C(=O)O[C@@H]2CN3Cc4c(cc5c(c4OC)OCO5)[C@@]24C=C[C@H](OC)C[C@@H]34)cc1OC | WST-1 | – | – | 2.6 |

| Structure (SMILES) | method | time | setting | IC50 [µM] |
| --- | --- | --- | --- | --- |
| CS(=O)(=O)c1ccc(-n2cc(/C=N/N=c3\[nH]c(-c4ccc(Br)cc4)cs3)c(-c3ccc(Br)cc3)n2)cc1 | MTT | 48 h | – | 9.41 |
| COc1c(C)cnc(COc2ccc(NC(=O)Nc3ccc(Cl)cc3)cc2)c1C | MTT | 72 h | – | 13.7 |
| O=C(CN1C(=O)/C(=C/c2ccc(Cl)cc2)SC1=S)Nc1ccccc1 | MTT | – | – | 14.3 |
| COc1ccccc1/C=C/CNCC(O)COc1ccc2[nH]c3ccccc3c2c1 (centres unmarked) | CCK-8 | 72 h | – | 9.1 |
| O=C(NCCc1ccccc1)NNC(=O)c1ccc(Nc2nccc(-c3cccnc3)n2)cc1 | MTT | – | – | 23.7 |
| C=CC1=C(C)c2cc3[nH]c(cc4nc(cc5[nH]c(cc1n2)c(C)c5CCC(=O)O)C(CCC(=O)O)=C4C)c(C)c3C=C | – | 4 h | dark | > 100 |
| COc1ccccc1/C=C/CNCC(O)COc1cccc2ncccc12 (centres unmarked) | CCK-8 | 72 h | – | 28.1 |
| NNc1nc(NCc2ccccc2)nc(Nc2ccc(Br)cc2)n1 | SRB | 72 h | – | > 30 |
| COc1ccccc1OCCN(C)CC(O)COc1cccc2[nH]c3ccccc3c12 (centres unmarked) | CCK-8 | 72 h | – | 33.3 |
| COc1ccc2c(c1)/C(=N/NC(=O)c1cc3ccccc3[nH]1)C(=O)N2 | – | – | – | 6.68 |
| COc1cc(N(C)CCN(C)C)c(NC(=O)/C=C/C(C)C)cc1Nc1nc(Nc2cnn(C)c2)c2sccc2n1 | MTT | – | – | 0.44 |
| CC1=C(O)C(=O)C=C2C1=CC=C1[C@@]2(C)CC[C@@]2(C)[C@@H]3C[C@](C)(C(=O)OCCCCCCCCO)CC[C@]3(C)CC[C@]12C | MTT | 48 h | – | 4.13 |
| Oc1ncnc2cc(Nc3nc(-c4ccc(Br)cc4)cs3)ccc12 | MTT | – | – | 22.9 |
| C=CC(=O)Nc1cc(Nc2nc(N3CCc4sccc4C3)c3cccnc3n2)c(OC)cc1N1CCN(CCO)CC1 | MTT | – | – | 5.31 |
| COc1cccc2c1C(=O)c1c(O)c3c(c(O)c1C2=O)C[C@@](O)(C(=O)CO)C[C@@H]3O[C@H]1C[C@H](N)[C@H](O)[C@H](C)O1 | MTT | 48 h | – | 5.06 |
| Cc1cccc(-n2ncc(Br)c(Br)c2=O)c1 | resazurin | 96 h | – | 1.62 |
| O=C1Nc2ccc(Br)cc2/C1=N/NC(=O)c1cc2ccccc2[nH]1 | – | – | – | 16 |
| Cc1ccc(C)n1-c1ccc(-c2nnco2)cc1 | MTT | 72 h | – | 226 |
| COc1ccccc1CCCNCC(O)COc1cccc2[nH]c3ccccc3c12 (centres unmarked) | CCK-8 | 72 h | – | 11.8 |
| COc1cc2ncnc(Nc3ccc(F)c(Cl)c3)c2cc1NC(=O)N/N=C/c1cccn1CCN1CCOCC1 | MTT | 72 h | – | 0.58 |
